The source of these data is ChEMBL document CHEMBL3860039, “Structure-Activity Relationship and Signaling of New Chimeric CXCR4 Agonists” (J Med Chem, 2016).

Format in all cases: cell-based
The target in assay [1] is T1, C-X-C chemokine receptor type 4 (Homo sapiens, UniProt P61073). Kind of assay: Agonist activity at CXCR4 in human REH cells assessed as optimal concentration causing maximum induction of chemotaxis incubated for 3 hrs by transwell migration assay. Put shortly: (§1)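 REH acute lymphoblastic B-cell leukaemia cells washed in RPMI; 100 000 cells in RPMI + 0.2% BSA seeded on top of 5 μm pore polycarbonate transwell, peptide dilutions in same medium in bottom chamber; 3 h, 37 °C, 5% CO2. Migrated cells in lower chamber counted by automated counter, expressed as % of seeded cells; peak = concentration giving maximal migration. Three experiments in triplicate.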
T1 sequence (P61073 whole entry): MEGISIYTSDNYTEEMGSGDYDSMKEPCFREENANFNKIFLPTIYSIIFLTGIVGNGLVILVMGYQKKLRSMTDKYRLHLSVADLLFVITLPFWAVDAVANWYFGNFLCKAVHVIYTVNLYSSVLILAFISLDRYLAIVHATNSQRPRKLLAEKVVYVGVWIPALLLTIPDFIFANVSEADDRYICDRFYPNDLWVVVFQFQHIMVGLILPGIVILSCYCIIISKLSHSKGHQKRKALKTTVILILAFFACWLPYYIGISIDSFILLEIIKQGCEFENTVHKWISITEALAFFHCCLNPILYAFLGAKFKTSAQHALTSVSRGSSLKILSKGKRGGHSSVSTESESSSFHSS

The target in assay [2] is T1, C-X-C chemokine receptor type 4. As to the kind of experiment: Agonist activity at CXCR4 in human REH cells assessed as induction of chemotaxis incubated for 3 hrs by transwell migration assay. The essentials:
as §1

For assay [3] the target is unchanged. Kind of assay: Agonist activity at HA-tagged human CXCR4 receptor expressed in HEK293 cells co-transfected with Galphai1-91-RlucII, Gbeta1, and GFP10-G-gamma1 incubated for 7 mins by Galpha1 protein activation-based BRET assay. The essentials:
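HEK293 cells (3 × 10^6 per 100 mm dish) co-transfected via polyethylenimine with HA-hCXCR4 plus Gαi1-91-RlucII, Gβ1, GFP10-Gγ1; replated at 24 h, 100 000 cells/well. At 48 h, washed in HBSS/0.1% BSA, exposed to ligand 10−12 to 10−5 M for 7 min, then coelenterazine-400A 5 μM final; BRET2 515/400 nm ratio. EC50 (Gαi dissociation) and Emax from three experiments in triplicate.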

Assay [4] has the same target. Kind of assay: Displacement of [125I]-CXCL12 from HA-tagged human recombinant CXCR4 expressed in HEK293 cells incubated for 1 hr by gamma-radiation counting analysis. Background: Loss of bound radioactivity is the signal in a displacement assay; it reports binding, not function.

With `CC(C)C[C@H](NC(=O)[C@H](CO)NC(=O)[C@H](Cc1ccc2cc3ccccc3cc2c1)NC(=O)[C@@H]1CCCN1C(=O)[C@@H](N)CCCCN)C(=O)N[C@@H](CO)C(=O)N[C@@H](Cc1ccc(O)cc1)C(=O)N[C@@H](CCCNC(=N)N)C(=O)N[C@@H](CO)C(=O)N[C@@H](C)C(=O)NCCCC[C@H](NC(=O)[C@@H]1CSSC[C@H](NC(=O)[C@H](Cc2ccc3ccccc3c2)NC(=O)[C@H](CCCNC(=N)N)NC(=O)[C@@H](N)CCCNC(=N)N)C(=O)N[C@@H](Cc2ccc(O)cc2)C(=O)N[C@@H](CCCNC(=N)N)C(=O)N[C@@H](CCCCN)C(=O)N[C@H](CCCCN)C(=O)N2CCC[C@H]2C(=O)N[C@@H](Cc2ccc(O)cc2)C(=O)N[C@@H](CCCNC(=N)N)C(=O)N[C@@H](CCCNC(=N)N)C(=O)N1)C(=O)O`, the Activity in assay [1] was 10 nM. Also, the %max in assay [2] is 75%. For the same compound, in assay [3], the EC50 (in general, the concentration that produces a half-maximal response) came to 81 nM and the Emax (commonly the maximal effect, on the per cent scale that the assay sets) amounted to 68%. The IC50 (in general, the concentration at which inhibition is half-maximal) in assay [4] stood at 48 nM.

For the compound `CC(C)C[C@H](NC(=O)[C@H](CO)NC(=O)[C@@H](NC(=O)[C@@H]1CCCN1C(=O)[C@@H](N)CCCCN)C(C)C)C(=O)N[C@@H](CO)C(=O)N[C@@H](Cc1ccc(O)cc1)C(=O)N[C@@H](CCCNC(=N)N)C(=O)N[C@@H](CO)C(=O)N[C@@H](C)C(=O)NCCCC[C@H](NC(=O)[C@@H]1CSSC[C@H](NC(=O)[C@H](Cc2ccc3ccccc3c2)NC(=O)[C@H](CCCNC(=N)N)NC(=O)[C@@H](N)CCCNC(=N)N)C(=O)N[C@@H](Cc2ccc(O)cc2)C(=O)N[C@@H](CCCNC(=N)N)C(=O)N[C@@H](CCCCN)C(=O)N[C@H](CCCCN)C(=O)N2CCC[C@H]2C(=O)N[C@@H](Cc2ccc(O)cc2)C(=O)N[C@@H](CCCNC(=N)N)C(=O)N[C@@H](CCCNC(=N)N)C(=O)N1)C(=O)O`, the Activity in assay [1] came to 10 nM. Further, the %max in assay [2] came out at 45%. Moreover, in assay [3], a half-maximal response (EC50) required 58 nM and the maximal response (Emax) is 55%. Besides, the IC50 in assay [4] was 84 nM.

On to `CC(C)C[C@H](NC(=O)[C@H](CO)NC(=O)[C@@H](NC(=O)[C@@H]1CCCN1C(=O)[C@@H](N)CCCCN)C(C)C)C(=O)N[C@@H](CO)C(=O)N[C@@H](Cc1ccc(C(=O)c2ccccc2)cc1)C(=O)N[C@@H](CCCNC(=N)N)C(=O)N[C@@H](CO)C(=O)N[C@@H](C)C(=O)NCCCC[C@H](NC(=O)[C@@H]1CSSC[C@H](NC(=O)[C@H](Cc2ccc3ccccc3c2)NC(=O)[C@H](CCCNC(=N)N)NC(=O)[C@@H](N)CCCNC(=N)N)C(=O)N[C@@H](Cc2ccc(O)cc2)C(=O)N[C@@H](CCCNC(=N)N)C(=O)N[C@@H](CCCCN)C(=O)N[C@H](CCCCN)C(=O)N2CCC[C@H]2C(=O)N[C@@H](Cc2ccc(O)cc2)C(=O)N[C@@H](CCCNC(=N)N)C(=O)N[C@@H](CCCNC(=N)N)C(=O)N1)C(=O)O`, for which, in assay [1], the Activity came to 10 nM. The %max in assay [2] amounted to 69%. Further, in assay [3], the EC50 is 76 nM and the Emax came out at 90%. Besides, in assay [4], the half-maximal inhibitory concentration (IC50) amounted to 34 nM.
